{
  "source": "ChEMBL document CHEMBL1157101",
  "about": "“A series of alpha-heterocyclic carboxaldehyde thiosemicarbazones inhibit topoisomerase IIalpha catalytic activity” (J Med Chem, 2010)",
  "key": {"[1]": {"target": "T1, DNA topoisomerase 2-alpha (Homo sapiens, UniProt P11388)", "T1 sequence (P11388 whole entry)": "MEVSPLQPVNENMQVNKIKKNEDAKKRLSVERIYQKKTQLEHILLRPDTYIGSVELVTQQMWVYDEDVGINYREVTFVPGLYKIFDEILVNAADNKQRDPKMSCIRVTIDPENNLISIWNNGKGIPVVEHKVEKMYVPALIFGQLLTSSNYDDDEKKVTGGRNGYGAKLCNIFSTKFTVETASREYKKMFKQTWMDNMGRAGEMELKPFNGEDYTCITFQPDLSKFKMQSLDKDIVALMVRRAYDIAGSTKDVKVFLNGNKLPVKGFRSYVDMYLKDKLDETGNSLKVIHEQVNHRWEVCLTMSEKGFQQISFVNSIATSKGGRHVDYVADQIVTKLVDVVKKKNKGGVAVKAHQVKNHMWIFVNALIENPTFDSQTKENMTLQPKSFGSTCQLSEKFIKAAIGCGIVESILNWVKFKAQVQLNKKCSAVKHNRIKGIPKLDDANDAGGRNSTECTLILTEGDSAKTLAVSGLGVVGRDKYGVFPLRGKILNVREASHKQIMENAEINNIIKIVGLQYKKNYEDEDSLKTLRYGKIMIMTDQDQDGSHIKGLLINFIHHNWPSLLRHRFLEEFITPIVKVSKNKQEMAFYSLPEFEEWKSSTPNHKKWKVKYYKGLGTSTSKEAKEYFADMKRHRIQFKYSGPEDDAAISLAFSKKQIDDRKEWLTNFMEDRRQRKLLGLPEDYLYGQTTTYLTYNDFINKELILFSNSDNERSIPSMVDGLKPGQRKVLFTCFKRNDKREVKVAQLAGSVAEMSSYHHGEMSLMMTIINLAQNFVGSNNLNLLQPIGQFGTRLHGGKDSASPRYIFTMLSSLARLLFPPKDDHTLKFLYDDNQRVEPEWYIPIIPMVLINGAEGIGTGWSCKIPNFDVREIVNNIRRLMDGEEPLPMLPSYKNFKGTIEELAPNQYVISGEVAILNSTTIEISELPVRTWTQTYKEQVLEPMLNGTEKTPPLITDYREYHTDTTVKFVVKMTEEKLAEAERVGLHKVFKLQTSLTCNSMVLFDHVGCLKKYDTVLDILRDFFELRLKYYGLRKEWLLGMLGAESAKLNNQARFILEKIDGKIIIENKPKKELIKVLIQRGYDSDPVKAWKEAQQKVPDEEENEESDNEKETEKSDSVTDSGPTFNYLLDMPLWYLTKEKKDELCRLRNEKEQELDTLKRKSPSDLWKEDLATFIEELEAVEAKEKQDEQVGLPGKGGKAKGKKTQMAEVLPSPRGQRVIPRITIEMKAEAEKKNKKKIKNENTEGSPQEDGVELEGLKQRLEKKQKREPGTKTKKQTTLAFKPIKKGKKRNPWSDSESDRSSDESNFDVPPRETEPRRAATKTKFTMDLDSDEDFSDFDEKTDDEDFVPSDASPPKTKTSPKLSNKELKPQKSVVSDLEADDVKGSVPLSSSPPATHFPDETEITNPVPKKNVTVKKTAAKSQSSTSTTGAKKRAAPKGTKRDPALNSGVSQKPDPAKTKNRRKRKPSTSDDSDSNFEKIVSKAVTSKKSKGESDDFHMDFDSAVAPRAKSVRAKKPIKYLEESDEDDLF", "assay": "Inhibition of topoisomerase-2 alpha in human HL60/MX2 cells assessed as antagonization of enzyme-DNA cleavage complex at 100 uM", "assay_type": "cell-based"}, "[2]": {"tested_on": "HCT-116", "assay": "Antiproliferative activity against human HCT116 cells after 72 hrs by sulforhodamine B assay", "assay_type": "functional, cell-based", "details": "HCT-116, 72 h", "outline": "(§1)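 Cells seeded and exposed in triplicate to graded compound concentrations for 72 h. Suspension cells read by MTT conversion to coloured product; adherent cells read by sulforhodamine B. IC50 (50% growth inhibition versus untreated control) derived by the Logit method.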"}, "[3]": {"tested_on": "SGC-7901", "assay": "Antiproliferative activity against human SGC7901 cells after 72 hrs by sulforhodamine B assay", "assay_type": "functional, cell-based", "details": "SGC-7901, 72 h", "outline": "as §1"}, "[4]": {"target": "T1, DNA topoisomerase 2-alpha", "assay": "Inhibition of human topoisomerase 2alpha-mediated relaxation of pBR322 at 25 uM"}, "[5]": {"tested_on": "Nucleic Acid", "assay": "Inhibition of Fenton's reaction mediated DNA strand break in Escherichia coli pBR322 by gel electrophoresis", "assay_type": "nucleic-acid assay", "outline": "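pBR322 (0.2 μg) incubated 30 min at room temperature in 13 mM Hepes pH 7.2 with 1 mM H2O2 and 10 μM FeSO4 plus compound. Run on 1% agarose containing 0.1 μg/mL ethidium bromide at 90 V for 60 min. Bands quantified; % supercoiled = 1.4SC/(L+OC+1.4SC)×100.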"}, "[6]": {"tested_on": "HT-29", "assay": "Antiproliferative activity against human HT-29 cells after 72 hrs by sulforhodamine B assay", "assay_type": "functional, cell-based", "details": "HT-29, 72 h", "outline": "as §1"}, "[7]": {"target": "T1, DNA topoisomerase 2-alpha", "assay": "Inhibition of human topoisomerase 2alpha-mediated decatenation of kDNA at 25 uM"}, "[8]": {"tested_on": "Mus musculus", "assay": "Toxicity in Kunming mouse bearing mouse S180 cells assessed as change in body weight at 50 mg/kg/day, ip for 7 days (reference value: 17.9 g)", "assay_type": "organism-based, CCRF S-180", "set-up": "route intraperitoneal", "details": "in vivo, 168 h", "outline": "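Female Kunming mice, 7 weeks old and 18-22 g, were inoculated sc in the right armpit with S-180 sarcoma. From the next day they received ip injections at the stated daily dose for 7 days, alongside a normal-saline control group. Body weight was recorded at the start and at the end of treatment.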"}, "[9]": {"tested_on": "U-937", "assay": "Antiproliferative activity against human U937 cells after 72 hrs by sulforhodamine B assay", "assay_type": "functional, cell-based", "details": "U-937, 72 h", "outline": "as §1"}, "[10]": {"target": "T1, DNA topoisomerase 2-alpha", "assay": "Binding affinity to human topoisomerase 2 alpha ATPase domain in presence of ATP", "outline": "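Surface plasmon resonance. Human Topo IIα ATPase domain immobilised on CM5 chips after activation of surface carboxyl groups. Serial compound dilutions flowed over the chip and sensorgrams recorded. KD obtained by steady-state affinity fitting.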"}, "[11]": {"tested_on": "HT-29", "assay": "Cell cycle arrest in human HT-29 cells pretreated with aphidicolin for 1 hr assessed as accumulation at G1/S phase after 24 hrs by flow cytometry in presence of nocdazole", "assay_type": "functional, cell-based", "outline": "(§2)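 HT-29 cells stained with propidium iodide; cell-cycle distribution determined by flow cytometry.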"}, "[12]": {"target": "T1, DNA topoisomerase 2-alpha", "assay": "Inhibition of topoisomerase 2alpha-mediated displacement of Hoechst 33258 from DNA assessed as decrease in fluorescence", "details": "concentration not given here"}, "[13]": {"target": "T2, DNA topoisomerase 1 (Homo sapiens) (UniProt P11387)", "T2 sequence (whole entry)": "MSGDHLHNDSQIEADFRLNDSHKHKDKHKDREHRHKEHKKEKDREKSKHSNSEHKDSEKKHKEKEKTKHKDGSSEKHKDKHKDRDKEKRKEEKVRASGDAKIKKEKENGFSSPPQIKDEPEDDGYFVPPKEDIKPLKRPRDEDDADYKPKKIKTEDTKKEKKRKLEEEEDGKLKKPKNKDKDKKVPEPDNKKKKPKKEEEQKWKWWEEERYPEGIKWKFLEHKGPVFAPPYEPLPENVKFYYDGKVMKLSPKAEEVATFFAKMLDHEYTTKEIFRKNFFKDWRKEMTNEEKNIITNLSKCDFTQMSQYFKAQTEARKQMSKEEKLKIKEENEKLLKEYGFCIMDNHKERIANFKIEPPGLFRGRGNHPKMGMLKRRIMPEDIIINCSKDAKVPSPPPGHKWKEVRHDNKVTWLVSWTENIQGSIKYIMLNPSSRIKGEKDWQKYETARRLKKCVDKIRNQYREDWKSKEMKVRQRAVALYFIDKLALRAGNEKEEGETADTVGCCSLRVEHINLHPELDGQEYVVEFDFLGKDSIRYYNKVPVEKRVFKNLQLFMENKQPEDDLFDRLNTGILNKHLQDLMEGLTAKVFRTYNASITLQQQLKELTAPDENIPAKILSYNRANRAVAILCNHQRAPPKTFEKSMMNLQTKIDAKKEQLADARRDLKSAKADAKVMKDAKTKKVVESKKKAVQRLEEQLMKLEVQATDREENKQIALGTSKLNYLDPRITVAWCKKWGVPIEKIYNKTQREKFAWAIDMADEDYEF", "assay": "Inhibition of human topoisomerase 1-mediated relaxation of pBR322 at 100 uM"}, "[14]": {"assay": "Antiproliferative activity against human KB/VCR cells after 72 hrs by sulforhodamine B assay", "assay_type": "functional, cell-based", "outline": "as §1"}, "[15]": {"assay": "Antiproliferative activity against human Rh30 cells after 72 hrs by sulforhodamine B assay", "assay_type": "functional, cell-based", "details": "SJRH30, 72 h", "outline": "as §1"}, "[16]": {"target": "T2, DNA topoisomerase 1 (Homo sapiens)", "assay": "Inhibition of human topoisomerase 1-mediated relaxation of pBR322 up to 125 uM"}, "[17]": {"tested_on": "MCF7", "assay": "Antiproliferative activity against human MCF7 cells after 72 hrs by sulforhodamine B assay", "assay_type": "functional, cell-based", "details": "MCF7, 72 h"}, "[18]": {"target": "T1, DNA topoisomerase 2-alpha", "assay": "Inhibition of topoisomerase-2 alpha in human HT-29 cells assessed as reversal of etoposide-mediated DNA double strand break measured as phosphorylated histone2A level at 1 uM by immunostaining", "assay_type": "cell-based"}, "[19]": {"target": "T1, DNA topoisomerase 2-alpha", "assay": "Inhibition of topoisomerase-2 alpha in human HT-29 cells assessed as reversal of etoposide-mediated DNA double strand break after 1 hr measured as phosphorylated histone2A level by immunostaining", "assay_type": "cell-based"}, "[20]": {"target": "T1, DNA topoisomerase 2-alpha", "assay": "Inhibition of human topoisomerase 2 alpha-mediated decatenation of kDNA at 100 uM after 15 mins"}, "[21]": {"target": "T2, DNA topoisomerase 1 (Homo sapiens)", "assay": "Inhibition of topoisomerase 1-mediated unwinding of supercoiled DNA assessed as DNA intercalation"}, "[22]": {"tested_on": "HT-29", "assay": "Cell cycle arrest in human HT-29 cells assessed as accumulation at G1 phase at 0.5 to 1 uM after 24 hrs by flow cytometry", "assay_type": "functional, cell-based", "outline": "as §2"}, "[23]": {"target": "T1, DNA topoisomerase 2-alpha", "assay": "Inhibition of topoisomerase-2 alpha in human HT-29 cells assessed as reversal of etoposide-mediated DNA double strand break measured as phosphorylated histone2A level at 100 uM by immunostaining", "assay_type": "cell-based"}},
  "note": "Active and inactive are the calls of the source. No cut-off for these calls is given here.",
  "data": [
    {"smiles": "CN(C)C(=S)N/N=C/c1ccc2ccccc2n1", "values": [
      {"measurement": "inhibition", "setting": "[1]", "result": "inactive"},
      {"measurement": "IC50", "setting": "[2]", "result": 0.22, "unit": "µM"},
      {"measurement": "IC50", "setting": "[3]", "result": 0.03, "unit": "µM"},
      {"measurement": "inhibition", "setting": "[4]", "result": "inactive"},
      {"measurement": "inhibition", "setting": "[5]", "result": "Dose-dependent effect"},
      {"measurement": "IC50", "setting": "[6]", "result": 0.02, "unit": "µM"},
      {"measurement": "inhibition", "setting": "[7]", "result": "Active"},
      {"measurement": "Activity", "setting": "[8]", "result": 20, "unit": "g"},
      {"measurement": "IC50", "setting": "[9]", "result": 0.03, "unit": "µM"},
      {"measurement": "Activity", "setting": "[10]", "result": "inactive"},
      {"measurement": "Activity", "setting": "[11]", "result": "inactive"},
      {"measurement": "inhibition", "setting": "[12]", "result": 22, "unit": "%"},
      {"measurement": "inhibition", "setting": "[13]", "result": "Active"},
      {"measurement": "IC50", "setting": "[14]", "result": 0.3, "unit": "µM"},
      {"measurement": "IC50", "setting": "[15]", "result": 0.002, "unit": "µM"},
      {"measurement": "inhibition", "setting": "[16]", "result": "inactive"},
      {"measurement": "IC50", "setting": "[17]", "result": 0.34, "unit": "µM"},
      {"measurement": "inhibition", "setting": "[18]", "result": "Active"},
      {"measurement": "inhibition", "setting": "[19]", "result": "Dose-dependent effect"},
      {"measurement": "inhibition (active/not active)", "setting": "[20]", "result": "Active"},
      {"measurement": "inhibition", "setting": "[21]", "result": "inactive"},
      {"measurement": "Activity", "setting": "[22]", "result": "Active"},
      {"measurement": "inhibition", "setting": "[23]", "result": "Active"}
    ]}
  ]
}
